In ChEMBL document CHEMBL2157942, “ortho-Quinone tanshinones directly inhibit telomerase through an oxidative mechanism mediated by hydrogen peroxide” (Bioorg Med Chem Lett, 2011):
Activity calls are given as the source filed them. No cut-off for these calls is given here.

Key:
[1] = biological target: T1, Telomerase reverse transcriptase (Homo sapiens, UniProt O14746); test: Inhibition of human recombinant telomerase activity in rabbit reticulocytes at 50 uM after 90 mins by telomerase assemblage gel electrophoresis; assay type: cell-based
T1 sequence (O14746 whole entry): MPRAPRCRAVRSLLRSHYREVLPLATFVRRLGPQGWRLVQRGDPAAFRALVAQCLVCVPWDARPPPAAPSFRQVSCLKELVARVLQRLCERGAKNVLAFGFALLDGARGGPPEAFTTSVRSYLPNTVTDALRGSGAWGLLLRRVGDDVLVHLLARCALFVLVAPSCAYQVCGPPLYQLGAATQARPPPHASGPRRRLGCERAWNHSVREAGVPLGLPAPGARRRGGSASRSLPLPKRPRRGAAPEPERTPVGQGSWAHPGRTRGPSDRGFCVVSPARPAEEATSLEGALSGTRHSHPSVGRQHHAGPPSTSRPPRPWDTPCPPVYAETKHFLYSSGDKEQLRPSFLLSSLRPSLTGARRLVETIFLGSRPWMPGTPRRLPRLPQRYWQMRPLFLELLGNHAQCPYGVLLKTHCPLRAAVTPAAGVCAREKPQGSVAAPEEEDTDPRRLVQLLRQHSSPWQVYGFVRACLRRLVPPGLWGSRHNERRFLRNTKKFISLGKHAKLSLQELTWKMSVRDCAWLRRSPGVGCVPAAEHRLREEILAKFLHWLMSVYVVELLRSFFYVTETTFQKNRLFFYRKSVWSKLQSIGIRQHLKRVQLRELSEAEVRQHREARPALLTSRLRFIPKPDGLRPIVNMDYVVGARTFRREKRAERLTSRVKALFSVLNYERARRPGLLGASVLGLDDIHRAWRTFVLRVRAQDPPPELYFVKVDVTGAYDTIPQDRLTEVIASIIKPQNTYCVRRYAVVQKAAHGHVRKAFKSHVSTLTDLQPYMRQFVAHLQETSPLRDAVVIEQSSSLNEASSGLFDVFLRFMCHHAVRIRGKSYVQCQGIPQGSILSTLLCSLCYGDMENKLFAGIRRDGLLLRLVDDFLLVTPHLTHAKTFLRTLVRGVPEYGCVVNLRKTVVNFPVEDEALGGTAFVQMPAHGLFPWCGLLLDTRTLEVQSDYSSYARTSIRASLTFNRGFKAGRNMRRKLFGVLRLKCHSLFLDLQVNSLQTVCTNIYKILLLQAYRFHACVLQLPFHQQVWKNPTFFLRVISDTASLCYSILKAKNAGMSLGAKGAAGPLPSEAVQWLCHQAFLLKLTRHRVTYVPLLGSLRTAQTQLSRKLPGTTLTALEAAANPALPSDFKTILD
How it was run: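 Assembly format: hTERT translated in rabbit reticulocyte lysate was incubated 1.5 h with in vitro transcribed hTER in the presence of inhibitor. Activity was then read by direct primer extension, with products resolved by gel electrophoresis and imaged by phosphorimaging. Products were normalized to a 100 nt 32P-labeled oligonucleotide loading control, and percent activity was calculated against a DMSO carrier control.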

[2] = biological target: T1, Telomerase reverse transcriptase; test: Inhibition of human recombinant telomerase activity in rabbit reticulocytes after 90 mins by telomerase assemblage gel electrophoresis; assay type: cell-based
How it was run: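 hTERT translated in rabbit reticulocyte lysate, then incubated 1.5 h with in vitro transcribed hTER in the presence of inhibitor (DMSO carrier). Activity was read by direct primer extension, with products resolved on gel and phosphorimaged. Signal was normalized to a 100 nt 32P-labeled DNA loading control, and percent activity was taken versus the DMSO-only control.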

MCF7 = test: Cytotoxicity against telomerase positive human MCF7 cells after 96 hrs by SRB assay; assay type: functional, cell-based; settings: MCF7, 96 h
PC-3 = test: Cytotoxicity against telomerase positive human PC3 cells after 96 hrs by SRB assay; assay type: functional, cell-based; settings: PC-3, 96 h
[3] = Cytotoxicity against telomerase negative human GM847 cells after 96 hrs by SRB assay; assay type: functional, cell-based; settings: GM847, 96 h
SAOS-2 = test: Cytotoxicity against telomerase negative human Saos2 cells after 96 hrs by SRB assay; assay type: functional, cell-based; settings: SAOS-2, 96 h
[4] = biological target: T1, Telomerase reverse transcriptase; test: Inhibition of pre-assembled human recombinant telomerase activity in rabbit reticulocytes after 90 mins by gel electrophoresis method based direct primer extension assay; assay type: cell-based
How it was run: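 Telomerase was first reconstituted in rabbit reticulocyte lysate from hTERT and hTER, then assayed post-assembly by direct primer extension with inhibitor present. Products were gel-resolved, phosphorimaged and normalized to a 32P-labeled 100 nt oligonucleotide loading control. Percent activity was taken relative to the DMSO carrier control.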

[5] = Induction of ROS generation assessed as hydrogen peroxide production in PBS buffer at 20 uM in presence of 5 nM of DTT; assay type: physicochemical; settings: in the assay text read “5 mM of DTT” for “5 nM of DTT”, TDE = time-dependent effect
How it was run: (§1)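 Compound at 20 µM incubated in PBS for set times under three conditions: no DTT, with 5 mM DTT, or with 5 mM DTT plus 30 U catalase. Hydrogen peroxide was measured with a commercial hydrogen peroxide kit. Two independent experiments; mean and standard deviation reported.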

[6] = Induction of ROS generation assessed as hydrogen peroxide production in PBS buffer at 20 uM in absence of DTT; assay type: physicochemical; how it was run: as §1
[7] = Induction of ROS generation assessed as hydrogen peroxide production in PBS buffer at 20 uM in presence of 5 nM of DTT in presence of 30U catalase; assay type: physicochemical; settings: in the assay text read “5 mM of DTT” for “5 nM of DTT”; how it was run: as §1
[8] = biological target: T1, Telomerase reverse transcriptase; settings: MCF7, 3 uM
[9] = biological target: T1, Telomerase reverse transcriptase; settings: 50 uM
[10] = biological target: T1, Telomerase reverse transcriptase; settings: 50 uM; remark: listed apart in the source
[11] = biological target: T1, Telomerase reverse transcriptase; settings: 50 uM; remark: listed apart in the source

Cc1cccc2c1ccc1c3occ(C)c3c(=O)oc21
inhibition [1]: 25%

Cc1coc2c1C(=O)C(=O)c1c-2ccc2c1CCCC2(C)C [TANSHINONE IIA]
inhibition [1]: 75%
IC50 [2]: 5 µM
EC50 (MCF7): 0.9 µM
EC50 (PC-3): 1.2 µM
EC50 [3]: > 20 µM
EC50 (SAOS-2): > 20 µM
IC50 [4]: 0.5 µM
Activity [5]: tde
Activity [6]: Not Active
Activity [7]: Not Active
inhibition [8]: 50%

Cc1coc2c1C(=O)C(=O)c1c-2ccc2c(C)cccc12
inhibition [1]: 65%

C[C@H]1COC2=C1C(=O)C(=O)c1c2ccc2c1CCCC2(C)C
inhibition [1]: 75%

O=C1C(=O)c2ccccc2-c2ccccc21 [9,10-PHENANTHRENEQUINONE]
IC50 [2]: 5 µM
IC50 [4]: 0.5 µM
inhibition [9]: 35%
inhibition [10]: > 95%
inhibition [11]: inactive
